This is one part of a sample in which hits are shown more often than they occur.
CHOP inhibitor = CHOP inhibition in unfolded protein response. CHO-K1 CHOP-promoter luciferase, tunicamycin-induced, 15-18 h. inhibition, % at 10 µM. 220,000 compounds, 3.8% hits. AID 2732;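 active means compounds that reduced the stress-induced luciferase reporter signal by more than about 70% of percent inhibition, limit read from the data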;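 further: 0% = tunicamycin plus vehicle and 100% = wells without tunicamycin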
UPR CHOP act = apoptotic UPR (CHOP) activation; CHO-CHOP luciferase reporter, luminescence; percent of tunicamycin response over DMSO baseline; activation, % at 10 µM; 330,000 compounds, 0.34% hits; AID 449763;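 active means at 10 µM dose, activation of 40% or more, normalized to positive control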;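 further: 100% = tunicamycin at 10 µg/mL and 0% = DMSO alone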
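measured by = luciferase luminescence | assay system = CHO-CHOP cells, stable luciferase reporter of PERK-eIF2a-CHOP signalling | amount = 500 reporter cells seeded per well | timing = 6 h compound exposure at 37 °C after overnight seeding | controls = positive tunicamycin 10 µg/mL, negative DMSO alone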
XBP1 UPR activ = adaptive UPR (XBP1) activation | activation, % at 20 µM | 330,000 compounds, 0.33% hits | CHO-XBP1 luciferase reporter, IRE1-XBP1 UPR activation, luminescence; percent of tunicamycin response, DMSO as zero | AID 463104;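 active means versus positive control, 20 µM dose yields 30% or more activation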;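 further: 100% = tunicamycin at 10 µg/mL and 0% = DMSO only wells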
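Material – CHO cell line with stable XBP1 luciferase reporter · Buffer or medium – F12 plus 10% FBS · Compound – single point, 20 µM final compound, 1% DMSO · Schedule – 16-18 h cell attachment at 37 °C, then 6 h compound exposure · Signal – Steady-Glo luminescence read · Benchmarks – high control tunicamycin 10 µg/mL final, low control DMSO vehicle only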
Jurkat NFkB inh = inhibitors of the PMA/ionomycin-induced NF-kB reporter in Jurkat cells; PMA/ionomycin-induced NF-kB luciferase reporter, luminescence; inhibition, % at 4 µM; 330,000 compounds, 0.53% hits; AID 435003; in the data active means inhibition above about 50%
697 NFkB inh = inhibitors of the PMA/ionomycin-induced NF-kB reporter in 697 B cells; 697 B-cell NF-kB luciferase reporter, 16 h; inhibition, % at 4 µM; 330,000 compounds, 0.33% hits; in the data active means inhibition above about 35%
Jurkat NFkB conf = lowers PMA/ionomycin-induced NF-kB signal in Jurkat cells | inhibition, % at 4 µM | shares compounds with Jurkat NFkB inh | 2,700 compounds, 27% hits | Jurkat NF-kB luciferase, 16 h | AID 435020;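 active means inhibition reaching about 45% at 4 µM in either replicate, limit read from the data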;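 further: plate controls were PMA/ionomycin stimulated DMSO wells for no effect and unstimulated DMSO wells for full effect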
697 NFkB conf = lowers PMA/ionomycin-induced NF-kB signal in 697 B cells; shares compounds with 697 NFkB inh; 697 B-cell NF-kB luciferase, 16 h; inhibition, % at 4 µM; 2,000 compounds, 35% hits; AID 449746; in the data active means inhibition mostly above about 28%, no sharp cut-off; inactive means mostly below about 22%
Numbers without * were called inactive; i = inactive; nt = no result shown.

SMILES	CHOP inhibitor	UPR CHOP act	XBP1 UPR activ	Jurkat NFkB inh	697 NFkB inh	Jurkat NFkB conf	697 NFkB conf
Brc1ccc(-c2cn3ccccc3n2)cc1	50.2	2.8	-0.7	-181.3	-264.0	-117.1	-265.1
COc1ccc(N2C(=O)CC(Sc3nc(C)cc(C)c3C#N)C2=O)cc1 (configuration not stated)	18.8	0.7	-1.8	-11.2	-10.4	nt	nt
CC(C)(C)c1ccc(OCC(=O)N2CCN(c3ncccn3)CC2)cc1	nt	2.0	-2.7	-7.5	5.4	nt	nt
O=c1oc2ccccc2cc1-c1nc2c(s1)CCCC2	95.7*	-4.4	-3.4	-164.7	-305.4	-78.9	-369.2
CN(C)c1cc[n+](CC(=O)c2ccc(-c3ccccc3)cc2)cc1	10.7	1.7	-0.3	73.2*	61.8*	60.2*	46.0*
Cc1ccc(-c2csc(NC(=O)C3CCN(S(=O)(=O)c4cccs4)CC3)n2)cc1	49.7	4.2	2.6	63.0*	62.4*	73.3*	67.2*
O=C(c1cccs1)N(Cc1nc2sc3c(c2c(=O)[nH]1)CCCC3)C1CCCC1	-1.1	1.7	-0.7	-15.3	-323.7	nt	-299.9
CC(C)(C)c1ccc2c(c1)C(=O)c1ccccc1C2=O	54.0	1.5	0.4	-206.4	-358.1	-125.5	-287.5
COc1cc(NC(=S)NC(=O)c2ccc(C(C)(C)C)cc2)ccc1NC(=O)c1cccs1	6.9	-1.1	-0.1	-42.0	i	nt	-12.9
CCOC(=O)C1CCCN(S(=O)(=O)c2ccc(Br)s2)C1 (configuration not stated)	30.5	-1.2	2.7	-12.9	19.1	nt	nt
CC1Oc2ccccc2C=C1/C=N/Nc1ccc(C(=O)O)cc1 (configuration not stated)	0.9	2.5	-1.5	-126.0	-350.5	nt	-103.9
CCOC(=O)N1CCN(S(=O)(=O)c2ccc3c4c(cccc24)C(=O)N3)CC1	nt	2.5	-1.6	12.7	4.3	nt	nt
Cc1csc(SCC(=O)c2c(N)n(C)c(=O)n(C)c2=O)n1	-44.5	5.0	-2.1	-30.6	-15.5	nt	nt
CCOC(=O)c1c(N)sc(C(=O)Nc2ccc3c(c2)OCO3)c1C	35.9	-4.8	-5.1	-90.2	-258.4	nt	-264.9
O=C(c1ccc2nc[nH]c2c1)N1CCc2ccccc2C1	9.6	0.2	3.1	-9.7	0.6	nt	nt
CC(C)C[C@H](NC(=O)c1nc[nH]c1C(=O)N1CCN(C(=O)OC(C)(C)C)CC1)C(=O)OC(C)(C)C	-5.0	1.6	-2.2	-16.1	i	nt	i
O=C(CC(Nc1ccccc1Cl)C(=O)O)c1ccccc1 (configuration not stated)	-21.8	1.3	-1.9	-255.8	-269.3	16.6	-52.0
CCOC(=O)Cn1c(-c2nonc2NC(=O)c2ccccc2F)nc2ccccc21	2.5	-1.0	2.0	-66.0	i	nt	i
Cc1ccc2[nH]c3c(c2c1)CCCC3NC(=O)CCl (configuration not stated)	nt	0.0	-4.7	97.5*	-261.7	94.7*	-52.4
Cc1nc(Nc2ccccc2)sc1-c1ccccc1	70.4*	6.6	0.1	-164.1	-303.1	-81.5	-150.9
Nc1c2c(nc3sc4c(c13)CCCC4)-c1ccccc1CC2	35.0	4.3	3.2	-236.2	-468.7	-187.6	-440.8
Cc1cc(C(=O)CSc2nnc(CCC(N)=O)n2C)c(C)n1C1CC1	nt	2.2	1.1	13.7	3.5	nt	nt
N#Cc1cc2c(nc1SCC(=O)Nc1nccs1)CCCCC2	28.5	2.7	3.4	-229.6	-308.9	-86.3	-257.6
CCN(CC(=O)Nc1cc(Cl)ccc1C)c1ncnc2sc(C)c(C)c12	10.3	-0.9	-2.4	3.6	14.3	nt	nt
CN(C)CCCNC(=O)/C(=C/c1ccc(-c2ccc([N+](=O)[O-])cc2)o1)NC(=O)c1ccccc1	nt	0.7	-0.2	26.3	5.7	nt	nt
Cc1cc(Cl)c(S(N)(=O)=O)cc1OCC(=O)NC1CCCCC1	nt	-0.1	-1.1	8.7	0.3	nt	nt
Clc1ccc(OCCN2CCN(c3ncnc4sccc34)CC2)cc1	nt	2.7	1.5	66.8*	100.4*	75.7*	96.3*
COc1cc(OC)cc(-c2cc3ccc(OC)cc3cn2)c1	nt	2.4	2.5	-56.3	-227.6	nt	nt

Bioassay records as filed in PubChem.
